According to ChEMBL document CHEMBL1144557, “The novel C-5 aryl, alkenyl, and alkynyl substituted uracil derivatives of L-ascorbic acid: synthesis, cytostatic, and antiviral activity evaluations” (Bioorg Med Chem, 2007):
Converted amounts (≈) assume the structure as drawn.

How the values were obtained:
[1] = Antiproliferative activity against human Molt4/C8 cells; assay type: functional, cell-based; conditions: MOLT-4
In short: (§1)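 Suspension cells seeded at 50 × 10³ cells/well with a range of test compound concentrations. Cell number counted with a Coulter counter after 2 days (L1210) or 3 days (Molt4/C8, CEM). IC50 is the concentration that cuts cell growth by 50% versus untreated controls, read from plots of cell number (% of control) against concentration.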

CCRF-CEM = assay: Antiproliferative activity against human CEM cells; assay type: functional, cell-based; in short: as §1
HeLa = assay: Antiproliferative activity against human HeLa cells after 72 hrs by MTT assay; assay type: functional, cell-based
In short: (§2)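 Monolayers grown in DMEM with 10% FBS, 2 mM L-glutamine and penicillin/streptomycin at 37 °C, 5% CO2. Seeded at 1 × 10⁴–3 × 10⁴ cells/mL on day 0. Compounds from 0.04 M DMSO stocks added at five 10-fold dilutions (10⁻⁸–10⁻⁴ M final), with matched DMSO controls, for 72 h. MTT added for 4 h, formazan dissolved in DMSO, absorbance read at 570 nm. Percentage growth calculated against time-zero and untreated OD. IC50 is 50% inhibition of proliferation.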

MCF7 = assay: Antiproliferative activity against human MCF7 cells after 72 hrs by MTT assay; assay type: functional, cell-based; conditions: MCF7, 72 h; in short: as §2
MIA PaCa-2 = assay: Antiproliferative activity against human MiaPaCa2 cells after 72 hrs by MTT assay; assay type: functional, cell-based; conditions: Homo sapiens, MIA PaCa-2, 72 h; read-out: IC50; in short: as §2
HEp-2 = assay: Antiproliferative activity against human Hep2 cells after 72 hrs by MTT assay; assay type: functional, cell-based; conditions: HEp-2, 72 h; in short: as §2
SW-620 = assay: Antiproliferative activity against human SW620 cells after 72 hrs by MTT assay; assay type: functional, cell-based; conditions: SW-620, 72 h; in short: as §2
WI-38 = assay: Antiproliferative activity against human WI38 cells after 72 hrs by MTT assay; assay type: functional, cell-based; conditions: WI-38, 72 h; in short: as §2
Human alphaherpesvirus 1 [2] = assay: Antiviral activity against HSV1 KOS-induced cytopathogenicity in HEL cells; assay type: functional; conditions: Human alphaherpesvirus 1, KOS
Human alphaherpesvirus 2 = assay: Antiviral activity against HSV2 G-induced cytopathogenicity in HEL cells; assay type: functional; conditions: Human alphaherpesvirus 2, G
[3] = system: Vesicular stomatitis virus; assay: Antiviral activity against in Vesicular stomatitis virus-induced cytopathogenicity in HEL cells; assay type: functional
Human alphaherpesvirus 1 [4] = assay: Antiviral activity against HSV1 TK- KOS ACV -induced cytopathogenicity in HEL cells; assay type: functional; conditions: Human alphaherpesvirus 1, KOS
[5] = Cytotoxicity against HEL cells; assay type: cell-based; conditions: human
In short: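 Cells seeded at 5 × 10³ cells/well and exposed to medium containing a range of test compound concentrations. After 3 days at 37 °C, cell morphology examined microscopically. Reported as minimum cytotoxic concentration (MCC), the concentration causing a microscopically detectable alteration of normal cell morphology.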

Sindbis virus = assay: Antiviral activity against Sindbis virus-induced cytopathogenicity in Vero cells; assay type: functional
Coxsackievirus B4 = assay: Antiviral activity against Coxsackie virus B4-induced cytopathogenicity in Vero cells; assay type: functional; conditions: Enterovirus B
Punta Toro virus = assay: Antiviral activity against Punta Toro virus-induced cytopathogenicity in Vero cells; assay type: functional
[6] = system: Vesicular stomatitis virus; assay: Antiviral activity against in Vesicular stomatitis virus- induced cytopathogenicity in HeLa cells; assay type: functional
L1210 = assay: Antiproliferative activity against mouse L1210 cells; assay type: functional, cell-based; in short: as §1

| SMILES | IC50 [1] [µM] | IC50 (CCRF-CEM) [µM] | IC50 (HeLa) [µM] | IC50 (MCF7) [µM] | IC50 (MIA PaCa-2) [µM] | IC50 (HEp-2) [µM] | IC50 (SW-620) [µM] | IC50 (WI-38) [µM] | MIC (Human alphaherpesvirus 1 [2]) [µM] | MIC (Human alphaherpesvirus 2) [µM] | MIC [3] [µM] | MIC (Human alphaherpesvirus 1 [4]) [µM] | MCC [5] [µM] | MIC (Sindbis virus) [µM] | MIC (Coxsackievirus B4) [µM] | MIC (Punta Toro virus) [µM] | MIC [6] [µM] | IC50 (L1210) [µM] |
| --- | --- | --- | --- | --- | --- | --- | --- | --- | --- | --- | --- | --- | --- | --- | --- | --- | --- | --- |
| C#Cc1cn(C/C=C2\OC(=O)C(OCc3ccccc3)=C2OCc2ccccc2)c(=O)[nH]c1=O | 7.2 | 4.6 | 3.2 | 2.9 | 8.7 | 4.6 | 5 | 1.5 | > 18 | > 18 | > 18 | > 18 | ≥ 18 | > 18 | > 18 | > 18 | > 18 | 6.8 |
| CC(C)=CCc1cn(C/C=C2\OC(=O)C(OCc3ccccc3)=C2OCc2ccccc2)c(=O)[nH]c1=O | 8.3 | 7.7 | 2 | 4 | 5 | 2.6 | 4 | 2 | 4 (≈ 2 µg/mL) | 4 (≈ 2 µg/mL) | > 4 | > 4 | 20 | > 4 | > 4 | 4 (≈ 2 µg/mL) | > 4 | 8.2 |
| O=C1O/C(=C\Cn2cc(C#Cc3ccccc3)c(=O)[nH]c2=O)C(O)=C1O | 8.2 | 7.6 | 2 | 1 | 3 | 3 | 4 | 1 | > 4 | 4 (≈ 1.41 µg/mL) | 4 (≈ 1.41 µg/mL) | > 4 | 20 | > 4 | > 4 | > 4 | > 4 | 8.1 |
| O=C1O/C(=C\Cn2cc(-c3cccs3)c(=O)[nH]c2=O)C(O)=C1O | > 500 | > 500 | > 100 | > 100 | > 100 | > 100 | > 100 | > 100 | > 100 | > 100 | > 100 | > 100 | 100 | > 100 | > 100 | > 100 | > 100 | > 500 |
| C#Cc1cn(C/C=C2\OC(=O)C(O)=C2O)c(=O)[nH]c1=O | 37 | 23 | 13 | 13 | 13 | 12 | 17 | 11 | > 4 | > 4 | > 4 | > 4 | 20 | > 4 | > 4 | 4 (≈ 1.1 µg/mL) | > 4 | 15 |
| O=C1O/C(=C\Cn2cc(-c3ccco3)c(=O)[nH]c2=O)C(O)=C1O | ≥ 500 | 436 | > 100 | > 100 | > 100 | > 100 | > 100 | > 100 | > 100 | > 100 | > 100 | > 100 | 100 | > 100 | > 100 | > 100 | > 100 | ≥ 500 |
| C=Cc1cn(C/C=C2\OC(=O)C(OCc3ccccc3)=C2OCc2ccccc2)c(=O)[nH]c1=O | 7.6 | 7.2 | 14.5 | 3.8 | 22 | 14.2 | 15.6 | 14.3 | > 18 | > 18 | > 18 | > 18 | 87 | > 18 | > 18 | > 18 | > 18 | 7.2 |
